According to ChEMBL document CHEMBL5385951, “Accraspiroketides A-B, Phenylnaphthacenoid-Derived Polyketides with Unprecedented [6 + 6+6 + 6] + [5 + 5] Spiro-Architecture” (2024):
In brackets after ≈: the same amount, converted by molar mass.

Experiments:
Assay type in all cases: functional
Staphylococcus aureus = assay: Antibacterial activity against Staphylococcus aureus ATCC 25923 assessed as inhibition of bacterial growth incubated for 24 hrs by broth microdilution method
Enterococcus faecium [1] = assay: Antibacterial activity against Enterococcus faecium clinical isolate K59-68 assessed as inhibition of bacterial growth incubated for 24 hrs by broth microdilution method
Outline: (§1)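 Broth microdilution per published protocols (CLSI dilution method for aerobically growing bacteria). E. faecium strains K59-68 and K60-39 are clonal complex 17 sub-cluster clinical bloodstream isolates from patients at University Hospital of North Norway. Ampicillin served as positive control and DMSO as negative control. MIC was determined from triplicate assays.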

Enterococcus faecalis = assay: Antibacterial activity against Enterococcus faecalis ATCC 29212 assessed as inhibition of bacterial growth incubated for 24 hrs by broth microdilution method
Enterococcus faecium [2] = assay: Antibacterial activity against Enterococcus faecium clinical isolate K60-39 assessed as inhibition of bacterial growth incubated for 24 hrs by broth microdilution method; outline: as §1

SMILES	MIC (Staphylococcus aureus) [µg/mL]	MIC (Enterococcus faecium [1]) [µg/mL]	MIC (Enterococcus faecalis) [µg/mL]	MIC (Enterococcus faecium [2]) [µg/mL]
CC1(C)S[C@@H]2[C@H](NC(=O)[C@H](N)c3ccccc3)C(=O)N2[C@H]1C(=O)O [AMPICILLIN]	0.5 (≈ 1.43 µM)	1.5 (≈ 4.29 µM)	1 (≈ 2.86 µM)	25 (≈ 71.5 µM)
COc1cc2c(c(O)c1Cl)C(=O)c1c(cc3cc(O)cc4c3c1O[C@@]41C(C)=C(C(=O)O)C(Cl)=C1Cl)C2(C)C	3.1 (≈ 5.4 µM)	1.5 (≈ 2.61 µM)	3.1 (≈ 5.4 µM)	4 (≈ 6.97 µM)
COc1cc2c(c(O)c1Cl)C(=O)c1c(cc3c(Cl)c(O)cc4c3c1O[C@@]41C(C)=C(C(=O)O)C(Cl)=C1Cl)C2(C)C	6.3 (≈ 10.4 µM)	1.5 (≈ 2.47 µM)	3.1 (≈ 5.1 µM)	4.7 (≈ 7.73 µM)
